# Screening data as filed in PubChem.
# SENP6 block = SENP6 protease inhibitors, primary screen, biochemical, luminescence, uHTS; inhibition, % at 10 µM; hit rate 1.8% among 330,000; Sentrin-specific protease 6 (Homo sapiens), Q9GZR1; Recombinant SENP6 catalytic domain, aminoluciferin luminescence;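 active = inhibition above about 50% at the single tested dose, limit read from the data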;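 note: plate controls were DMSO wells with enzyme for no effect and DMSO wells lacking enzyme for full effect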
# UBC13 inh = UBC13 polyubiquitin chain formation inhibitors, primary screen, biochemical, TR-FRET, uHTS; AID 485273, 2010; hit rate 0.47% among 330,000; Ubiquitin-conjugating enzyme E2 N (Homo sapiens), P61088; inhibition, % at 20 µM; in the data active = inhibition above about 45%, passing the limit was not always enough
# Apaf1 inhib = inhibitors of human Apaf-1 apoptosome, primary screen, biochemical, DEVD-Rh110 fluorescence, uHTS. Apoptotic protease-activating factor 1 (Homo sapiens), O14727. reconstituted apoptosome caspase-3 activity. inhibition, % at 20 µM. hit rate 0.71% among 330,000. AID 489030, 2010; active = inhibition of at least 40% at 20 µM;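 note: plate controls were DMSO wells for no effect and DEVD-CHO caspase inhibitor wells for full effect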
#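 Material: reconstituted apoptosome with Apaf-1, cytochrome c, caspase-9, procaspase-3, dATP / Buffer or medium: pH 7.5 Hepes buffer with CHAPS, BSA, DTT / Also added: cytochrome c with DEVD-Rh110 / Schedule: compound with Apaf-1, dATP, procaspase-3 30 min, then 50 min reaction, room temperature / Technique: rhodamine 110 fluorescence at Ex 480/Em 540 nm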
# SENP8 block-1 = SENP8 protease inhibitors, primary screen, biochemical, luminescence; Sentrin-specific protease 8 (Homo sapiens), Q96LD8; purified SENP8, Z-RLRGG-aminoluciferin cleavage; hit rate 1.2% among 330,000; AID 2540, 2010; inhibition, % at 10 µM; in the data active = inhibition above about 50%
# Target sequence (Q96LD8 whole entry, looked up): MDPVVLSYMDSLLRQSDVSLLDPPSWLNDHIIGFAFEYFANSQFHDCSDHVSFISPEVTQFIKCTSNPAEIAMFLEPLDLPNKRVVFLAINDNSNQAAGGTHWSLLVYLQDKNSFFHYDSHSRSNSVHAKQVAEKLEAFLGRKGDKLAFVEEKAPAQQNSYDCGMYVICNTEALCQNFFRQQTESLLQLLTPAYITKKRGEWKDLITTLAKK
# SENP8 block-2 = human SENP8 protease inhibitors, primary screen, biochemical, fluorescence, Nedd8 protein substrate, uHTS | Sentrin-specific protease 8 (Homo sapiens), Q96LD8 | recombinant SENP8 | inhibition, % at 20 µM | hit rate 0.64% among 360,000; in the data active = inhibition mostly above about 40%, no sharp cut-off; inactive = mostly below about 27%
# SENP7 block = SENP7 protease inhibitors, primary screen, biochemical, luminescence, uHTS; recombinant SENP7, Z-RLRGG-aminoluciferin luminescence, 40 min; inhibition, % at 5 µM; Sentrin-specific protease 7 (Homo sapiens), Q9BQF6; hit rate 1.5% among 330,000; AID 434973, 2010;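 active = inhibition above about 50% at the single test dose, limit read from the data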;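 note: plate controls were DMSO with enzyme for no effect and no enzyme buffer wells for full effect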
# Target sequence (Q9BQF6 706-1050 limits assumed): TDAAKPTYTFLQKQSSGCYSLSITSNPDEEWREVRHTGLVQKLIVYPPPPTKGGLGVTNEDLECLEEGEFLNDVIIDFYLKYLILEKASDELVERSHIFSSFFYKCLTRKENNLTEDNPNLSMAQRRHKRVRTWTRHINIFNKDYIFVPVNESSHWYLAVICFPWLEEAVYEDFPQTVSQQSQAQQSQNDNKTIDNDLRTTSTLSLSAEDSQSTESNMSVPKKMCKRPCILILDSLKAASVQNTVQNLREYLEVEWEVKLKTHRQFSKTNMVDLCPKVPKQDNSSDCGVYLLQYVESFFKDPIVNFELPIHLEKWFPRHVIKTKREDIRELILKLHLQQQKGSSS
# SENP8 conf = SENP8 protease inhibitors, retest, confirmation, biochemical, luminescence, single concentration; shares compounds with SENP7 block; Recombinant SENP8, Z-RLRGG-aminoluciferin luminescence, 60 min; inhibition, % at 12.5 µM; hit rate 40% among 6,200; AID 488912, 2010;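 active = mean inhibition across replicates above about 50%, limit read from the data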
# SENP6 conf = SENP6 protease inhibitors, confirmation, biochemical, luminescence, single concentration | shares compounds with SENP7 block | recombinant SENP6, Z-RLRGG-aminoluciferin luminescence | inhibition, % at 12.5 µM | hit rate 58% among 6,200 | AID 488915, 2010
# SENP7 confirm = SENP7 protease inhibitors, retest, confirmation, biochemical, luminescence, single concentration; shares compounds with SENP7 block; recombinant SENP7, Z-RLRGG-aminoluciferin luminescence, 40 min; inhibition, % at 12.5 µM; hit rate 69% among 6,200
# Casp3 SENP sel = caspase-3 protease inhibitors, confirmation, selectivity assay for SENP inhibitor project, biochemical, single concentration | shares compounds with SENP7 block | hit rate 60% among 6,200 | purified caspase-3, Z-DEVD-aminoluciferin luminescence, 60 min | inhibition, % at 12.5 µM;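 active = mean inhibition above about 50%, limit read from the data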;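 note: plate controls were enzyme with DMSO for no effect and wells without caspase-3 for full effect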
# Luc interf = interferes with luciferase luminescence in SENP counter-screen | shares compounds with SENP7 block | Pre-incubated SENP8/Z-RLRGG-aminoluciferin, luciferase luminescence interference | inhibition, % at 12.5 µM | hit rate 39% among 6,200 | AID 488919;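 active = mean inhibition above about 50% when retested at one dose, limit read from the data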;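 note: plate controls were DMSO wells with completed reaction for no effect and substrate without enzyme for full effect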
# An asterisk follows results filed as active; x = no result shown. Rows were chosen to be rich in hits. Some 3% of all compounds tested hit in one or more screens of this group.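 Rule for the calls, unless noted: active = mean inhibition above about 50% in the one-dose retest (limit read from the data); inactive = the rest.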
SMILES,SENP6 block,UBC13 inh,Apaf1 inhib,SENP8 block-1,SENP8 block-2,SENP7 block,SENP8 conf,SENP6 conf,SENP7 confirm,Casp3 SENP sel,Luc interf
O=C(COc1ccc(Cl)cc1)c1ccc(O)cc1O,58*,-6,0,36,9,41,54*,49,72*,67*,53*
CCOC(=O)Cn1c(C)nc2c(C(=O)OCC)sc(C)c2c1=O,-22,7,-8,2,-241,2,x,x,x,x,x
Cc1cccnc1Nc1nc(-c2ccc(F)cc2)cs1,92*,4,23,89*,27,93*,89*,93*,101*,74*,53*
Cc1ccc(N=Nc2c(O)n(CN3CCOCC3)c3ccccc23)cc1,67*,-16,17,78*,6,84*,33,88*,98*,63*,26
CCOC(=O)c1cc2ccc(OC(=O)c3ccco3)cc2oc1=O,56*,18,-5,36,-308,63*,55*,61*,87*,89*,56*
CCOC(=O)c1c(C)[nH]c(N=Nc2ccc(C)cc2)c1C,53*,-21,17,21,18,-9,7,37,5,18,5
Cc1[nH]n(-c2ccc([N+](=O)[O-])cc2)c(=O)c1C=NCC1CCCO1 (centres undefined),13,-2,-8,14,13,0,x,x,x,x,x
Cc1c(C(=O)O)cccc1-c1ccc(/C=C2\SC(=O)NC2=O)o1,98*,-21,23,98*,-149,91*,99*,100*,103*,97*,97*
O=C(Nc1ccc(OC(F)(F)F)cc1)Nc1cccc([N+](=O)[O-])c1,56*,4,18,28,14,24,8,26,72*,6,0
O=C(O/N=C1/CCCc2occc21)c1ccc(Cl)cc1Cl,67*,6,0,55*,5,73*,-2,46,43,53*,25
Cc1cc(CN2CCCCC2)oc1C(=O)O,-17,7,-9,-1,10,-1,x,x,x,x,x
O=S(=O)(Nc1ccc(C(O)(C(F)(F)F)C(F)(F)F)cc1)c1cccc2ccccc12,x,x,x,x,-1,x,x,x,x,x,x
O=C(COC(=O)c1ccc2c(c1)OCCO2)NCc1ccc(Cl)cc1,x,x,x,x,20,x,x,x,x,x,x
C(=C\c1ccccc1)/C=N/Nc1nc2ccccc2s1,51*,-10,33,44,-166,32,32,43,42,11,41
Cc1ccc(N=Cc2c(C)[nH]n(-c3nc4ccccc4[nH]3)c2=O)cc1,94*,-28,-5,86*,14,95*,88*,55*,94*,95*,90*
O=C(O)c1ccccc1C(=O)Nc1ccccn1,-17,11,-7,2,18,0,x,x,x,x,x
CC1(C)CC(=O)C=C(c2n[nH]nc2C2CCCCC2)C1,x,x,x,x,14,x,x,x,x,x,x
Cc1cccc(/C(N)=N/OC(=O)c2cccc3ccccc23)c1,87*,3,2,76*,-132,87*,86*,85*,96*,72*,82*
CCOc1ccc(NC(=O)Nc2cccs2)cc1,27,-4,7,67*,27,73*,-18,72*,95*,85*,82*
O=C(N/N=C/c1ccccc1)c1[nH]ncc1Br,91*,2,16,86*,6,95*,89*,88*,98*,95*,40
COc1cccc(NC(=O)c2ccccc2F)c1,51*,-2,-7,49,-7,45,25,19,67*,72*,53*
Cc1ccc2nc(NC(=O)c3ccc(Br)o3)sc2c1,73*,-5,7,60*,-226,87*,36,38,48,44,14
CC(=O)N1CCc2cc(NC(=O)C3(C)CCN3Cc3ccc(C(C)C)cc3)ccc21 (centres undefined),x,x,x,x,15,x,x,x,x,x,x
CC1CCc2nc(NC(=O)CN3CCN(Cc4ccc5c(c4)OCO5)CC3)sc2C1 (centres undefined),-15,15,13,0,38,5,x,x,x,x,x
CC1=NN(c2ccc(Cl)cc2)C(=O)C1,11,-10,39,-6,14,10,x,x,x,x,x
SMILES,SENP6 block,UBC13 inh,Apaf1 inhib,SENP8 block-1,SENP8 block-2,SENP7 block,SENP8 conf,SENP6 conf,SENP7 confirm,Casp3 SENP sel,Luc interf
Cc1ccc(/C=N/NC(=O)c2ccoc2C)s1,88*,-3,5,74*,6,85*,-3,77*,95*,93*,80*
O=C(NCCCN1CCCC1=O)C(=O)NCC1OCCCN1S(=O)(=O)c1ccccc1 (centres undefined),x,x,x,x,7,x,x,x,x,x,x
COc1ccc(C(=O)Nc2ccccc2C(=O)N/N=C/c2cccc3ccccc23)cc1,60*,-13,6,4,-30,63*,-11,22,42,45,2
CS(=O)(=O)N1Cc2cc(C(=O)NCC3CC3)nc(-c3cccc(-c4cccnc4)c3)c2[C@H]1CCO,x,x,x,x,9,x,x,x,x,x,x
COc1ccc(CCNC(=O)[C@H](C)N2C(=O)N3CCc4c([nH]c5ccccc45)[C@@]3(C)C2=O)cc1OC,7,8,2,-2,26,-1,x,x,x,x,x
CC(C)S(=O)(=O)NC(=O)C1(C)CCN1C(=O)Cc1ccccc1 (centres undefined),x,x,x,x,11,x,x,x,x,x,x
CN(C)S(=O)(=O)Oc1cccc(C(=O)Nc2ccc(Cl)c(Cl)c2)c1,64*,-2,-40,55*,5,38,11,67*,86*,15,10
COc1cc2sc3ccc(C#CC4(O)CCCCC4)cc3c(=O)c2cc1OC,98*,14,3,94*,-473,99*,66*,70*,91*,81*,24
CCC(c1nnnn1-c1ccc2c(c1)OCCO2)N1CCN(c2cc(C)ccc2C)CC1 (centres undefined),x,x,x,x,20,x,x,x,x,x,x
